In the library only some 2.5% were active in any assay of this set; here they are far more common.
TRPC4 inh: inhibitors of mouse TRPC4 channel, primary screen, Fluo4 calcium, HEK293 TRPC4beta/mu-opioid cells. Short transient receptor potential channel 4 (Mus musculus), Q9QUQ5. DAMGO-evoked Fluo4 calcium flux; stronger effect = lower value. B-score at 10 µM. 300,000 compounds, 0.39% hits. AID 2247, 2010;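 active = B-score over 3 SD under the library average, no early fluorescence shift, positive overall ratio signal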
Target sequence (Q9QUQ5 whole entry, looked up): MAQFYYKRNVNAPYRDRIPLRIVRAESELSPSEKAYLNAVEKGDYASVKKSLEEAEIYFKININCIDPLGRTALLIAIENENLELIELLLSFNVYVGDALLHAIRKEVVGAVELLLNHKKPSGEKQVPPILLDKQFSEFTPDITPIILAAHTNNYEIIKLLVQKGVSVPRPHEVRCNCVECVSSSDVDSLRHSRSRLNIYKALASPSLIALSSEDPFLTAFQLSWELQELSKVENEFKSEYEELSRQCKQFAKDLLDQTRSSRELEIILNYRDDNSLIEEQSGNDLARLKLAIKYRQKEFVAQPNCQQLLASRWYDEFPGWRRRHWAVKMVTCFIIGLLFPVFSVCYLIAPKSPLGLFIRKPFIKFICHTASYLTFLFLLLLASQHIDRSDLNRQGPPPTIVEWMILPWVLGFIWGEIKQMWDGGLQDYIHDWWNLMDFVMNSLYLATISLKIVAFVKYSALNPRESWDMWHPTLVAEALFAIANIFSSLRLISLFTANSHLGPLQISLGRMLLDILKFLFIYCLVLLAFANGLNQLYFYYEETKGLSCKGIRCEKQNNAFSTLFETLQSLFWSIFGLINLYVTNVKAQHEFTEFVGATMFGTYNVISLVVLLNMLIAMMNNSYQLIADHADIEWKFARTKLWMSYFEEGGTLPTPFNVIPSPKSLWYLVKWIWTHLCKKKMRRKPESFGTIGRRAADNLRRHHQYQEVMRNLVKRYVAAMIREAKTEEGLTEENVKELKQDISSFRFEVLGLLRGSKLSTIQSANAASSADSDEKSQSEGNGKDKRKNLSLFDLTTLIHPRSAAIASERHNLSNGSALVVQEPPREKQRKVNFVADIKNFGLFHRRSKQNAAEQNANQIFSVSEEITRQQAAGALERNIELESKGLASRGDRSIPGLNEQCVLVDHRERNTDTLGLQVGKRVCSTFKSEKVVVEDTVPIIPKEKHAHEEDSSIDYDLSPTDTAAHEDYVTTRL
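material = TRPC4beta/mu-opioid receptor HEK293 cell line | probe or stimulus = sequential submaximal and maximal DAMGO stimulation | compound dosing = one concentration per compound | measured by = Fluo4 Ca2+ flux fluorescence | evaluation = integrated fluorescence ratio relative to baseline, converted to per-well B score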
Platelet DG rel: inhibitors of platelet dense granule secretion, primary screen, cell-based, MLPCN, human platelets. inhibition, %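 (compounds screened at 7.5 µM in platelet-rich plasma)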. human platelet-rich plasma, SFLLRN dense granule ATP release, luminescence. 300,000 compounds, 0.22% hits;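 active = mean replicate score, as percent of positive control, at or above 50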
TRPC6 inh: mouse TRPC6 channel inhibitors, primary screen, cell-based, HEK293, membrane potential dye; 310,000 compounds, 1.1% hits; Short transient receptor potential channel 6 (Mus musculus), Q61143; B-score at 10 µM; AID 2553, 2010; ACh-evoked depolarization; stronger effect = lower value;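 active = B-score under library mean minus 3 SD, initial fluorescence not abnormally high, positive integrated signal ratio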;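 note: B-score derived from integrated fluorescence ratio over the kinetic read; more negative B-score means stronger inhibition of depolarization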
TRPC6 activator: mouse TRPC6 channel activators, primary screen, cell-based, HEK293, membrane potential dye | HEK293-TRPC6 membrane potential dye fluorescence; stronger effect = higher value | 310,000 compounds, 0.13% hits | AID 2550, 2010 | B-score at 10 µM;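 active = B-score of the integrated fluorescence ratio above library mean plus 3 SD, and starting fluorescence ratio within library mean plus 5 SD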;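 note: higher score means more depolarization so channel activation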
TRPC4 potent: positive allosteric modulators of TRPC4, primary screen, cell-based, mouse TRPC4beta, HEK293 mu-opioid, Fluo-4 calcium; DAMGO EC20, Fluo-4 Ca2+ flux; stronger effect = higher value; 310,000 compounds, 0.42% hits; B-score at 10 µM;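 active = B-score of calcium response area above 5 SD of library B-scores, with initial fluorescence ratio within 5 SD of library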;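 note: B-score of integrated fluorescence ratio over time as area under calcium response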
TRPC4 agonist: activators of mouse TRPC4 channel, primary screen, Fluo4 calcium, HEK293 TRPC4beta/mu-opioid cells | Short transient receptor potential channel 4 (Mus musculus), Q9QUQ5 | Fluo4 calcium fluorescence; stronger effect = higher value | B-score at 10 µM | 310,000 compounds, 0.49% hits | AID 2237, 2010;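 active = B-score above 5 SD of library B-scores, and initial fluorescence ratio not above library mean plus 5 SD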;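 note: positive B-score marks a calcium rise read as TRPC4 activation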
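Assay system: HEK293 stable line with TRPC4beta plus mu-opioid receptor. Times: dye 45 min RT, read 110 s. Measured by: kinetic Fluo4 calcium fluorescence. Measure: B score of integrated ratio. Controls: assay buffer as low control, maximal DAMGO as high control.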
TRPC4 sel inh 2: mouse TRPC4 off-target activity of TRPC6 inhibitors, second screen. 920 compounds, 42% hits. inhibition, % at 10 µM. HEK293 TRPC4/MOR, membrane potential dye fluorescence; channel activated by saturating DAMGO dose. shares compounds with TRPC6 inh. AID 2776;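 active = compounds whose fluorescence signal differed from control wells by over 3 SD, either direction, in both duplicate plates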
TRPC4 spec: mouse TRPC4 modulation by TRPC6 hits, confirmation, selectivity assay for TRPC6 inhibitor project, cell-based, HEK293 TRPC4/mu-opioid, membrane potential dye; shares compounds with TRPC6 inh; activity change, negative = inhibition, % at 10 µM; membrane potential fluorescence; 920 compounds, 61% hits;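 active = rise or fall in signal beyond 3 SD of buffer-only wells in both replicate plates, either sign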;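 note: integrated kinetic ratio of fluorescence range over baseline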
HEK293 MPD ctr 2: nonspecific membrane potential effects, parental HEK293, confirmation, counter-screen for TRPC6 inhibitor project, cell-based, second counter screen; shares compounds with TRPC6 inh; parental HEK293 membrane potential dye fluorescence; maximal acetylcholine challenge after compound addition; signal change vs control, % at 10 µM; 920 compounds, 31% hits;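 active = membrane potential signal moving either way by over 3 SD of the maximum-effect control, in both duplicate plates, meaning non-specific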
HEK293 MPD ctr: membrane potential modulation in parental HEK293, confirmation, counter-screen for TRPC6 inhibitor project, cell-based; shares compounds with TRPC6 inh; parental HEK293 membrane potential dye fluorescence; membrane potential signal change, % at 10 µM; 920 compounds, 60% hits; AID 2780, 2010;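 active = membrane potential signal shifting up or down by more than 3 SD of buffer-only wells, on both duplicate plates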
TRPC6 inh conf: mouse TRPC6 channel inhibitors, confirmation, HEK293 cells, membrane potential dye, duplicate. 3,300 compounds, 43% hits. shares compounds with TRPC6 inh. ACh-evoked depolarization. inhibition, % at 10 µM;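 active = fluorescence ratio falls more than 5 SD below the full-stimulation control mean, in both duplicate runs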;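 note: integrated fluorescence ratio of peak minus minimum over baseline after agonist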
TRPC6 act confirm: mouse TRPC6 channel activators, confirmation, HEK293 cells, membrane potential dye, duplicate | shares compounds with TRPC6 inh | HEK293-TRPC6 membrane potential dye fluorescence, FDSS | activation, % at 10 µM | 2,800 compounds, 11% hits;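 active = ratio signal rise beyond 5 SD above unstimulated control wells' mean, seen in both duplicate runs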;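 note: plate controls were buffer EC0 wells for no effect and acetylcholine ECmax response for full effect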
Active calls of the source: *.

O=C(Nc1ccc(Cl)c([N+](=O)[O-])c1)C(NCCCO)c1ccccc1 (stereo unspecified) was read as TRPC4 inh inactive, Platelet DG rel 2.5, TRPC6 inh inactive, TRPC6 activator inactive, TRPC4 potent inactive and TRPC4 agonist inactive.
O=[N+]([O-])c1cc(S(=O)(=O)N2CCCCC2)ccc1NCCN1CCOCC1 was read as TRPC4 inh inactive, Platelet DG rel -12.3, TRPC6 inh inactive, TRPC6 activator inactive, TRPC4 potent inactive and TRPC4 agonist inactive.
`CN1CCN(NC(=O)CN2C(=O)/C(=C/c3ccccc3Cl)SC2=S)CC1` gave TRPC4 inh inactive, Platelet DG rel 12.4, TRPC6 inh -8.32*, TRPC6 activator inactive, TRPC4 potent inactive, TRPC4 agonist inactive, TRPC4 sel inh 2 63.5%*, TRPC4 spec inactive, HEK293 MPD ctr 2 inactive, HEK293 MPD ctr -130.5%*, TRPC6 inh conf 61.2%* and TRPC6 act confirm inactive.
Screening COc1ccccc1N(CC(=O)NCCN1CCOCC1)S(=O)(=O)c1ccc(C)cc1 returned TRPC4 inh inactive, Platelet DG rel 1.4, TRPC6 inh inactive, TRPC6 activator inactive, TRPC4 potent inactive and TRPC4 agonist inactive.
For O=C(Nc1nc(-c2cccs2)cs1)c1ccc(Cl)cc1 the results were TRPC4 inh inactive, Platelet DG rel 1.8, TRPC6 inh inactive, TRPC6 activator inactive, TRPC4 potent inactive and TRPC4 agonist inactive.
For COC(=O)c1[nH]c2ccccc2c1NC(=O)CN1CCN(C/C=C/c2ccccc2)CC1 the results were TRPC4 inh inactive, Platelet DG rel -0.1, TRPC6 inh -7.84*, TRPC6 activator inactive, TRPC4 potent inactive, TRPC4 agonist inactive, TRPC4 sel inh 2 30.5%*, TRPC4 spec -16.0%*, HEK293 MPD ctr 2 inactive, HEK293 MPD ctr -176.0%*, TRPC6 inh conf 79.4%* and TRPC6 act confirm inactive.

Bioassay records deposited in PubChem by several laboratories.
